KCNK9 inh: human KCNK9 channel inhibition; HEK293 KCNK9, FluxOR thallium flux fluorescence; hits give low values; Q9NPC2; B-score at 10 µM; 310,000 tested, 1.2% active; AID 488922;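 active = ratio B-score over 3 SD below the library mean, with starting fluorescence within 5 SD of its mean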;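 also: negative B-score means less thallium flux so channel inhibition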
Target sequence (Q9NPC2 whole entry, looked up): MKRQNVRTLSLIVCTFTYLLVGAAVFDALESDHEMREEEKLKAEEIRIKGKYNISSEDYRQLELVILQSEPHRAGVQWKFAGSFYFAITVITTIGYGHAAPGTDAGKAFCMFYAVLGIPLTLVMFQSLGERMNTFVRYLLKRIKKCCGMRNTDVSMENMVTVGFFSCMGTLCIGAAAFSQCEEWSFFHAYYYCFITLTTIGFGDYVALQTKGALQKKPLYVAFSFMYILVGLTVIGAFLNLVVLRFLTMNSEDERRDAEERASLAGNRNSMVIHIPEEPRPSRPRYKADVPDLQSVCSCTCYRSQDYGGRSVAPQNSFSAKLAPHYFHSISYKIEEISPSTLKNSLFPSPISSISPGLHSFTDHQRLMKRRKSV
KCNK3 inh: human KCNK3 channel inhibition, primary screen | 340,000 tested, 0.84% active | CHO-KCNK3 thallium flux, FluxOR fluorescence; hits give low values | O14649 | B-score at 10 µM;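 active = B-score under library mean minus 4 SD, starting fluorescence ratio at most library mean plus 5 SD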;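 also: more negative B-score means stronger inhibition of thallium flux through KCNK3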
hERG rescue: shields human hERG channel from block by proarrhythmic agents; Q12809; CHO-hERG, FluxOR thallium flux, dofetilide IC70 present; activation (rescue from dofetilide block), less the hit threshold, % at 10 µM; 310,000 tested, 0.51% active; AID 1511;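 active = activation above the mean of controls blocked by dofetilide plus 5 SD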;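 also: thallium influx through hERG after potassium depolarization seen as dye fluorescence rise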
Kir21 inh: Kir2.1 (mouse) channel inhibition; HEK293-Kir2.1, FluxOR thallium flux fluorescence; hits give low values; AID 1672; 310,000 tested, 0.85% active; P35561; B-score at 10 µM;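 active = fluorescence ratio B-score at or below minus 3 SD of library scores, with starting-brightness B-score within 2 SD, cut at about -4.2 in these data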;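 also: channel flux triggered by added potassium and thallium sulfate stimulus; B-score of peak minus minimum fluorescence over baseline after thallium stimulus; more negative B-score means stronger Kir2.1 block with less thallium influx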
KCNQ1 inh: inhibitors of human KCNQ1 potassium channel; CHO-K1 KCNQ1, FluxOR thallium flux fluorescence; hits give high values; B-score at 10 µM; AID 2642; 310,000 tested, 1.3% active;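 active = compounds whose thallium flux B-score, printed positive for inhibition, exceeds three library SD while starting fluorescence stays within three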;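 also: channel opened by potassium depolarization with thallium stimulus after 20 min compound exposure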
KCNQ1 act: human KCNQ1 channel potentiation or activation; CHO-K1 KCNQ1, thallium flux FluxOR fluorescence; hits give high values; P51787; 310,000 tested, 0.35% active; B-score at 10 µM;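 active = fluorescence ratio B-score, a plate-corrected score, at least three library SD, with initial intensity B-score within 5 SD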
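assay system = KCNQ1-transfected CHO-K1 cells | medium = assay buffer with matched DMSO | probe or stimulus = depolarizing K+/Tl+ stimulus, K2SO4 and Tl2SO4 each 12.5 mM in 5x stock | dosing = single dose | incubation = dye 90 min, compound 20 min, room temperature | detection = kinetic FluxOR fluorescence, 10 s baseline plus 110 s post-stimulus | evaluation = ratio B score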
Active calls of the source: *. The list is not random: actives were taken first. Their share in the collection is about 3.8%.

How did CCc1c(C)nc2[nH]ncn2c1=O do in these assays?
KCNK3 inh: inactive

What do the screens show for `NC(=O)CSc1nnc(-c2cccs2)n1Cc1ccco1`?
KCNK9 inh: inactive; KCNK3 inh: inactive; hERG rescue: -9.1; Kir21 inh: 1.16; KCNQ1 inh: inactive; KCNQ1 act: inactive

How did O=C(c1ccc(F)cc1)C1CCN(C(=S)Nc2ccc(F)cc2)CC1 do in these assays?
KCNK9 inh: inactive; KCNK3 inh: inactive; hERG rescue: -9.1; Kir21 inh: -0.2; KCNQ1 inh: inactive; KCNQ1 act: inactive

How did Cc1cc(OCCN2CCOCC2)ccc1C(C)C do in these assays?
KCNK9 inh: inactive; KCNK3 inh: inactive; hERG rescue: -6.9; Kir21 inh: -0.03; KCNQ1 inh: inactive; KCNQ1 act: inactive

How did CCOC(=O)Cc1csc(NC(=O)COc2ccc(N(C)S(=O)(=O)c3ccc(C)cc3)cc2)n1 do in these assays?
KCNK9 inh: -6.75*; KCNK3 inh: inactive; hERG rescue: -13.9; Kir21 inh: -1.09; KCNQ1 inh: inactive; KCNQ1 act: inactive

Results for CCCC(=O)c1ccc2c(c1)OCCO2 ?
KCNK9 inh: inactive; KCNK3 inh: inactive; hERG rescue: -0.9; Kir21 inh: 0.06; KCNQ1 inh: inactive; KCNQ1 act: inactive

How did Cc1ccc(-c2cc(C(=O)Nc3cc(C)ccc3O)no2)cc1 do in these assays?
KCNK9 inh: -7.8*; KCNK3 inh: inactive; hERG rescue: -7.8; Kir21 inh: 1.88; KCNQ1 inh: inactive; KCNQ1 act: inactive

How did CS(=O)(=O)Cc1ccc(C(=O)N(CCc2ccccc2)Cc2ccccc2)cc1 do in these assays?
KCNK9 inh: inactive; KCNK3 inh: inactive; hERG rescue: -8.4; Kir21 inh: 0.1; KCNQ1 inh: inactive; KCNQ1 act: inactive

How did CC(NCCC1(Cc2ccccc2Cl)CCOC(C)(C)C1)c1cccs1 (stereo not drawn) do in these assays?
KCNK9 inh: inactive; KCNK3 inh: inactive; hERG rescue: -15.6; Kir21 inh: -4.92*; KCNQ1 inh: inactive; KCNQ1 act: inactive

Results for CCOC(=O)c1sc(NC(=O)c2c(C)nn(Cc3ccccc3)c2C)cc1C ?
KCNK3 inh: -11.2*

How did CCn1cc(CN2CCCC(CO)(Cc3ccc(F)cc3)C2)c2ccccc21 (stereo not drawn) do in these assays?
KCNK9 inh: inactive; KCNK3 inh: inactive; hERG rescue: -7.8; Kir21 inh: -5.16*; KCNQ1 inh: inactive; KCNQ1 act: inactive

Results for COc1ccc(NC(=O)c2sc3nc(C)cc(C)c3c2N)cc1 ?
KCNK9 inh: inactive; KCNK3 inh: inactive; hERG rescue: 4.8*; Kir21 inh: 0.38; KCNQ1 inh: inactive; KCNQ1 act: inactive

What do the screens show for `COc1cc(NS(=O)(=O)c2ccc(NC(=S)Nc3ccccc3)cc2)nc(OC)n1`?
KCNK9 inh: inactive; KCNK3 inh: inactive; hERG rescue: -1.5; Kir21 inh: -0.09; KCNQ1 inh: inactive; KCNQ1 act: inactive

What do the screens show for `CN(CC(=O)NCCc1ccccc1)Cc1ccco1`?
KCNK9 inh: inactive; KCNK3 inh: inactive; hERG rescue: -12.7; Kir21 inh: 0.93; KCNQ1 inh: inactive; KCNQ1 act: inactive

What do the screens show for `CC(NC(=O)c1ccc(Br)cc1)c1ccc2c(c1)CCCC2` (stereo not drawn)?
KCNK9 inh: inactive; KCNK3 inh: inactive; hERG rescue: 7.8*; Kir21 inh: -0.01; KCNQ1 inh: inactive; KCNQ1 act: inactive

What do the screens show for `COc1ccc(C(=O)NN/C(C)=C/C(=O)c2ccccc2)cc1`?
KCNK9 inh: inactive; KCNK3 inh: inactive; hERG rescue: 9.1*; Kir21 inh: -2.13; KCNQ1 inh: inactive; KCNQ1 act: inactive

How did O=[N+]([O-])c1ccc(S(=O)(=O)NCC2CC3CCC2C3)cc1 (stereo not drawn) do in these assays?
KCNK9 inh: inactive; KCNK3 inh: inactive; hERG rescue: -2.6; Kir21 inh: -0.44; KCNQ1 inh: 7*; KCNQ1 act: inactive

How did COc1ccc2c(c1)CCCN2C(N)=Nc1ccc(Cl)cc1 do in these assays?
KCNK9 inh: inactive; KCNK3 inh: inactive; hERG rescue: -5.0; Kir21 inh: -7.59*; KCNQ1 inh: inactive; KCNQ1 act: inactive

How did COc1cc(C)c(Cl)cc1S(=O)(=O)N1CCCC1 do in these assays?
KCNK9 inh: inactive; KCNK3 inh: inactive; hERG rescue: -7.3; Kir21 inh: -3.31; KCNQ1 inh: inactive; KCNQ1 act: inactive

How did COC(=O)c1ccc(COc2ccccc2/C=C/C(=O)c2ccc(OCC(=O)O)cc2)cc1 do in these assays?
KCNK9 inh: inactive; KCNK3 inh: inactive; hERG rescue: -10.4; Kir21 inh: 1.03; KCNQ1 inh: inactive; KCNQ1 act: inactive

How did O=C(CN(Cc1ccccc1)C(=O)CNS(=O)(=O)c1ccc(F)cc1)NCc1ccco1 do in these assays?
KCNK9 inh: inactive; KCNK3 inh: inactive; hERG rescue: -3.1; Kir21 inh: -0.54; KCNQ1 inh: inactive; KCNQ1 act: inactive

What do the screens show for `CC1(C)CC(=O)C2=C(C1)OC1=C(C(=O)CC(C)(C)C1)C2c1ccc(O)cc1O`?
KCNK9 inh: -7.01*; KCNK3 inh: inactive; hERG rescue: -42.4; Kir21 inh: -8.33; KCNQ1 inh: 7*; KCNQ1 act: inactive

How did CC(=O)/C=C\c1cn(-c2ncc(C(F)(F)F)cc2Cl)c2ccccc12 do in these assays?
KCNK9 inh: inactive; KCNK3 inh: inactive; hERG rescue: -9.8; Kir21 inh: 1.31; KCNQ1 inh: 6*; KCNQ1 act: inactive

Results for COc1ccc(C(=O)N2CCC(C(=O)NC3CC3)CC2)cc1 ?
KCNK9 inh: inactive; KCNK3 inh: inactive; hERG rescue: -1.9; Kir21 inh: -0.41; KCNQ1 inh: inactive; KCNQ1 act: inactive

Results for Cc1ccc([N+](=O)[O-])cc1NC(=O)CN(C1CCCCC1)S(=O)(=O)c1ccc(Cl)cc1 ?
KCNK9 inh: -7.66*; KCNK3 inh: inactive; hERG rescue: -7.7; Kir21 inh: -0.78; KCNQ1 inh: 7*; KCNQ1 act: inactive

What do the screens show for `CC(C)(C)OC(=O)NCCCCCc1nnc(SCc2ccc(F)cc2)o1`?
KCNK9 inh: inactive; KCNK3 inh: inactive; hERG rescue: -9.3; Kir21 inh: -2.38; KCNQ1 inh: inactive; KCNQ1 act: inactive

What do the screens show for `CCOC(=O)N1C2=NC(C(=O)OC)=C(C(=O)OC)[C@@H]3N(Cc4ccccc4)c4ccccc4[C@]23C[C@H]1C(=O)OC`?
KCNK9 inh: -7.71*; hERG rescue: 0.1; Kir21 inh: -0.88; KCNQ1 inh: inactive; KCNQ1 act: inactive

How did O=C(CCN1CCc2ccccc2C(c2ccccc2)C1)c1ccc2c(c1)OCCO2 (stereo not drawn) do in these assays?
KCNK9 inh: inactive; KCNK3 inh: inactive; hERG rescue: -31.4; Kir21 inh: 0.06; KCNQ1 inh: 11*; KCNQ1 act: inactive

Bioassay records deposited in PubChem by Johns Hopkins Ion Channel Center.
